# Data taken from ChEMBL document CHEMBL5620435, “Elucidating the Mechanism of Metabolism of Cannabichromene by Human Cytochrome P450s” (J Nat Prod, 2024).
# Activity calls are given as the source filed them. The calls are words filed in the database; no cut-off is given here.
# Columns and labels:
# BV-2 [1] = assay: Cytotoxicity against mouse BV-2 cells assessed as reduction in cell viability at 0.1 to 5 uM incubated for 24 hrs by MTT assay; type: toxicity, cell-based; conditions: bv-2, 24 h, dose 0.1-5 µM
# In short: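 BV-2 cells were seeded at about 10 000/well and grown for 24 h. They were preincubated 4 h with cannabinoids at 0.1, 1.0, 2.5 or 5.0 μM (0.1% ethanol), then held 24 h with or without LPS (25 ng/mL). MTT reagent was added for 4 h at 37 °C, the formazan was dissolved, and absorbance was read at 570 nm.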
# BV-2 [2] = assay: Antiinflammatory activity in LPS-induced mouse BV-2 cells assessed as reduction in TNF-alpha production preincubated for 4 hrs followed by LPS stimulation for 24 hrs by ELISA; type: functional, cell-based; conditions: dose 0.1-5 µM, time 28.0 hrs
# In short: (§1)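 BV-2 microglia in high-glucose DMEM with 5% heat-inactivated FBS, 37 °C, 5% CO2. Cells (50 000/well) were pretreated with cannabinoids at 0.1, 1.0, 2.5 or 5.0 μM (ethanol 0.1% final) for 4 h, then stimulated with LPS (25 ng/mL) for 24 h. Medium was collected. NO was read by Griess assay at 540 nm against a sodium nitrite calibration curve. IL-6, TNFα and Arg1 were measured by ELISA.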
# BV-2 [3] = assay: Antiinflammatory activity in LPS-induced mouse BV-2 cells assessed as reduction in IL-6 production preincubated for 4 hrs followed by LPS stimulation for 24 hrs by ELISA; type: functional, cell-based; conditions: dose 0.1-5 µM, time 28.0 hrs; in short: as §1
# BV-2 [4] = assay: Antiinflammatory activity in LPS-induced mouse BV-2 cells assessed as reduction in NO production preincubated for 4 hrs followed by LPS stimulation for 24 hrs by Griess reagent based assay; type: functional, cell-based; conditions: dose 0.1-5 µM, time 28.0 hrs; in short: as §1
# BV-2 [5] = assay: Antiinflammatory activity in LPS-induced mouse BV-2 cells assessed as increase in Arg-1 production preincubated for 4 hrs followed by LPS stimulation for 24 hrs by ELISA; type: functional, cell-based; conditions: dose 0.1-5 µM, time 28.0 hrs; in short: as §1
# BV-2 [6] = assay: Antiinflammatory activity in LPS-induced mouse BV-2 cells assessed as reduction in TNF-alpha production at 0.1 to 5 uM preincubated for 4 hrs followed by LPS stimulation for 24 hrs by ELISA; type: functional, cell-based; conditions: dose 0.1-5 µM, time 28.0 hrs; in short: as §1
# BV-2 [7] = assay: Antiinflammatory activity in LPS-induced mouse BV-2 cells assessed as reduction in IL-6 production at 0.1 to 5 uM preincubated for 4 hrs followed by LPS stimulation for 24 hrs by ELISA; type: functional, cell-based; conditions: dose 0.1-5 µM, time 28.0 hrs; in short: as §1
# BV-2 [8] = assay: Antiinflammatory activity in LPS-induced mouse BV-2 cells assessed as reduction in NO production at 0.1 to 5 uM preincubated for 4 hrs followed by LPS stimulation for 24 hrs by Griess reagent based assay; type: functional, cell-based; conditions: dose 0.1-5 µM, time 28.0 hrs; in short: as §1
# [9] = Drug metabolism in C57BL/6J mouse plasma assessed as 2-(2-(3,3-dimethyloxiran-2-yl)ethyl)-2-methyl-7-pentyl-2H-chromen-5-ol metabolite formation at 20 mg/kg, ip measured after 0.5 to 2 hrs by LC/MS/MS analysis; type: ADME, organism-based; conditions: in vivo, time 0.5-2 hrs
# In short: (§2)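 Female C57BL/6J mice, 8–10 weeks old, received CBC at 20 mg/kg in PBS with 6% Tween-80, IV via the tail vein or IP (n = 3 per route). Blood was taken terminally by cardiac puncture into heparin at 0.5 and 2 h. Plasma (200 μL) was extracted with hexane/ethyl acetate (80:20). CBC and metabolites were quantified by targeted LC-MS/MS (C6-phenyl column, positive ESI) as means ±SE.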
# [10] = Drug metabolism in C57BL/6J mouse plasma assessed as 2-(2-(3,3-dimethyloxiran-2-yl)ethyl)-2-methyl-7-pentyl-2H-chromen-5-ol metabolite formation at 20 mg/kg, iv administered via tail vein measured after 0.5 to 2 hrs by LC/MS/MS analysis; type: ADME, organism-based; conditions: in vivo, time 0.5-2 hrs; in short: as §2
# Cytochrome P450 2J2 [11] = biological target: T1, Cytochrome P450 2J2 (Homo sapiens, UniProt P51589); assay: Binding affinity to CYP2J2 (unknown origin) assessed as fold increase in apparent dissociation constant by spectroscopic titration analysis in presence of cytochrome P450 reductase; type: ADME
# T1 sequence (P51589 whole entry): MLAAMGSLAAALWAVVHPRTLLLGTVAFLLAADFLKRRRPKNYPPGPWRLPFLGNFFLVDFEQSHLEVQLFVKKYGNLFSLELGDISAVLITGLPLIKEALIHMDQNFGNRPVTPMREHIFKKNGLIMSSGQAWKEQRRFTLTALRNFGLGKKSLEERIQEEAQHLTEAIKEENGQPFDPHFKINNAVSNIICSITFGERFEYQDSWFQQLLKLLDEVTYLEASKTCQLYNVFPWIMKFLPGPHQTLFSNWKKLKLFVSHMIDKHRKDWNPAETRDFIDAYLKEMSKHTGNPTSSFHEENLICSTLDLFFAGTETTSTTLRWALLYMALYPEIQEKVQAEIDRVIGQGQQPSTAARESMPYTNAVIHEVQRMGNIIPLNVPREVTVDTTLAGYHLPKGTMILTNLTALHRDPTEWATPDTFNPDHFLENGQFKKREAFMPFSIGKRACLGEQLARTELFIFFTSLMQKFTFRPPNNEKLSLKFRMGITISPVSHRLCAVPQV
# In short: (§3)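 His-tagged CYPs were expressed in E. coli and Ni-NTA purified. Buffer-exchanged CYP was in 0.1 M phosphate pH 7.4. CPR was added and the pair was preincubated 5 min; final protein was 5–6 μM each. CBC (ethanol stock, ≤1% final) was titrated 0–100 μM with 5 min at 37 °C per step. The Soret shift from ~417 to ~390 nm was recorded as a difference spectrum. Kd(app) came from a one-site binding fit and was compared with CYP alone (4–5 μM protein).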
# Cytochrome P450 3A4 = Cytochrome P450 3A4 (Homo sapiens, UniProt P08684); assay: Binding affinity to CYP3A4 (unknown origin) assessed as fold increase in apparent dissociation constant by spectroscopic titration analysis in presence of cytochrome P450 reductase; type: ADME; in short: as §3
# [12] = Drug metabolism in C57BL/6J mouse plasma assessed as (E)-2-(5-hydroxy-4-methylpent-3-en-1-yl)-2-methyl-7-pentyl-2H-chromen-5-ol metabolite formation at 20 mg/kg, ip measured after 0.5 hrs by LC/MS/MS analysis; type: ADME, organism-based; conditions: in vivo; in short: as §2
# Cannabinoid receptor 2 = Cannabinoid receptor 2 (Homo sapiens, UniProt P34972); assay: Binding affinity to CBR2 (unknown origin)
# [13] = Drug metabolism in C57BL/6J mouse plasma assessed as (E)-2-(5-hydroxy-4-methylpent-3-en-1-yl)-2-methyl-7-pentyl-2H-chromen-5-ol metabolite formation at 20 mg/kg, iv administered via tail vein measured after 2 hrs by LC/MS/MS analysis; type: ADME, organism-based; conditions: in vivo; in short: as §2
# Cytochrome P450 2C8 [14] = biological target: T2, Cytochrome P450 2C8 (Homo sapiens, UniProt P10632); assay: Drug metabolism assessed as ratio of CYP2C8 (unknown origin) mediated (E)-2-(5-hydroxy-4-methylpent-3-en-1-yl)-2-methyl-7-pentyl-2H-chromen-5-ol formation to 2-(2-(3,3-dimethyloxiran-2-yl)ethyl)-2-methyl-7-pentyl-2H-chromen-5-ol formation; type: ADME
# T2 sequence (P10632 whole entry): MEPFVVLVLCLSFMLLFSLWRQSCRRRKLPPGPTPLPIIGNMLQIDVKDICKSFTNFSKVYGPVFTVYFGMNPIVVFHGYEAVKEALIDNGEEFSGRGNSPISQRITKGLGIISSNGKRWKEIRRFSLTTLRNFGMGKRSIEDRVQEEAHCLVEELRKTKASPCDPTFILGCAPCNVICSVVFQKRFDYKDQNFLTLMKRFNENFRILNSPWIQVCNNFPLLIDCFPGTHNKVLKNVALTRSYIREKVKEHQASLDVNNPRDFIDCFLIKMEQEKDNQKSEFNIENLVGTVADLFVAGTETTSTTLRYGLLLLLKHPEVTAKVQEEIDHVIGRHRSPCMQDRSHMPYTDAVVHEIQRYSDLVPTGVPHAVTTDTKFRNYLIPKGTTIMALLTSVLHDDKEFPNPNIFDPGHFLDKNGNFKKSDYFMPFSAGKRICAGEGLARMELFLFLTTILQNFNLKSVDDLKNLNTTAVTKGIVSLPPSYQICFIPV
# In short: (§4)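 Recombinant CYP (0.5 μM final) was reconstituted in POPC:POPS (8:2) with CPR (0.6 μM) in 0.1 M potassium phosphate pH 7.4. CBC (5–80 μM) was preincubated 10 min at 37 °C and the reaction started with NADPH. Products were extracted three times with hexane/ethyl acetate (80:20), dried, resuspended in ethanol and analysed by LC-MS/MS.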
# [15] = Drug metabolism assessed as benzylic hydroxylation mediated 7-(1-hydroxypentyl)-2-methyl-2-(4-methylpent-3-en-1-yl)-2H-chromen-5-ol metabolite formation; type: ADME; conditions: 40 min, dose 5-80 µM
# In short: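 Pooled human liver microsomes (mixed-gender, 50 donors) gave 0.4 μM CYP final in 0.1 M phosphate pH 7.4. CBC 40 μM final was preincubated 10 min. NADPH 1 mM final was added and the reaction ran 30 min at 37 °C. It was quenched and extracted three times with hexane/ethyl acetate (80:20), dried, resuspended in 95% ethanol and analysed by LC-MS (C18, positive ESI).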
# [16] = Drug metabolism in C57BL/6J mouse plasma assessed as 5-(5-hydroxy-2-methyl-7-pentyl-2H-chromen-2-yl)-2-methylpentane-2,3-diol metabolite formation at 20 mg/kg, iv administered via tail vein measured after 0.5 to 2 hrs by LC/MS/MS analysis; type: ADME, organism-based; conditions: in vivo, time 0.5-2 hrs; in short: as §2
# Cannabinoid receptor 1 = Cannabinoid receptor 1 (Homo sapiens, UniProt P21554); assay: Displacement of d [3H]CP-55,940 from CBR1 (unknown origin) expressed in Sf9 cell membrane assessed as inhibition constant by Topcount scintillation counting analysis; type: cell membranes
# [17] = Drug metabolism in C57BL/6J mouse plasma assessed as (E)-2-(5-hydroxy-4-methylpent-3-en-1-yl)-2-methyl-7-pentyl-2H-chromen-5-ol metabolite formation at 20 mg/kg, iv administered via tail vein measured after 0.5 hrs by LC/MS/MS analysis; type: ADME, organism-based; conditions: in vivo; in short: as §2
# Cytochrome P450 2J2 [18] = biological target: T1, Cytochrome P450 2J2; assay: Drug metabolism assessed as ratio of CYP2J2 (unknown origin) mediated (E)-2-(5-hydroxy-4-methylpent-3-en-1-yl)-2-methyl-7-pentyl-2H-chromen-5-ol formation to 2-(2-(3,3-dimethyloxiran-2-yl)ethyl)-2-methyl-7-pentyl-2H-chromen-5-ol formation; type: ADME; in short: as §4
# [19] = Drug metabolism in C57BL/6J mouse plasma assessed as 5-(5-hydroxy-2-methyl-7-pentyl-2H-chromen-2-yl)-2-methylpentane-2,3-diol metabolite formation at 20 mg/kg, ip measured after 0.5 to 2 hrs by LC/MS/MS analysis; type: ADME, organism-based; conditions: in vivo, time 0.5-2 hrs; in short: as §2
# Cytochrome P450 2D6 = Cytochrome P450 2D6 (Homo sapiens, UniProt P10635); assay: Binding affinity to CYP2D6 (unknown origin) assessed as fold increase in apparent dissociation constant by spectroscopic titration analysis in presence of cytochrome P450 reductase; type: ADME; in short: as §3
# Cytochrome P450 2C8 [20] = biological target: T2, Cytochrome P450 2C8; assay: Binding affinity to CYP2C8 (unknown origin) assessed as fold increase in apparent dissociation constant by spectroscopic titration analysis in presence of cytochrome P450 reductase; type: ADME; in short: as §3
# [21] = Drug metabolism in C57BL/6J mouse plasma assessed as (E)-2-(5-hydroxy-4-methylpent-3-en-1-yl)-2-methyl-7-pentyl-2H-chromen-5-ol metabolite formation at 20 mg/kg, ip measured after 2 hrs by LC/MS/MS analysis; type: ADME, organism-based; conditions: in vivo; in short: as §2
# [22] = Stability in C57BL/6J mouse plasma assessed as compound consumption by measuring reduction in parent compound level at 20 mg/kg, ip measured after 0.5 to 2 hrs by LC-MS/MS analysis; type: ADME, organism-based; conditions: in vivo, time 0.5-2 hrs; in short: as §2
# Sequence of Cannabinoid receptor 1 (P21554 whole entry): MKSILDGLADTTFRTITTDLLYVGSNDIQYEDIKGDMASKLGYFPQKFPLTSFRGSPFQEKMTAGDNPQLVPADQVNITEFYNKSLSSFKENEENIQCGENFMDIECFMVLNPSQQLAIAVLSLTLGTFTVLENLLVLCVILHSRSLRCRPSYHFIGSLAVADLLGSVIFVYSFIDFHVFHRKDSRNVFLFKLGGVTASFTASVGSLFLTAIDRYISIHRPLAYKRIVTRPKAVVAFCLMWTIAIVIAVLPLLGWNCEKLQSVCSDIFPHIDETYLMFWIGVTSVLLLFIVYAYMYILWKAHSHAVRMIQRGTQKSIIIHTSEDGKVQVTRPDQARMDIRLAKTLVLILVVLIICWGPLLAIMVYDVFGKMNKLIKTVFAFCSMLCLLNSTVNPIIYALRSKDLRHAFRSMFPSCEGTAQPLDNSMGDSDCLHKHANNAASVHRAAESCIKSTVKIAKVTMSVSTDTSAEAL
# Sequence of Cannabinoid receptor 2 (P34972 whole entry): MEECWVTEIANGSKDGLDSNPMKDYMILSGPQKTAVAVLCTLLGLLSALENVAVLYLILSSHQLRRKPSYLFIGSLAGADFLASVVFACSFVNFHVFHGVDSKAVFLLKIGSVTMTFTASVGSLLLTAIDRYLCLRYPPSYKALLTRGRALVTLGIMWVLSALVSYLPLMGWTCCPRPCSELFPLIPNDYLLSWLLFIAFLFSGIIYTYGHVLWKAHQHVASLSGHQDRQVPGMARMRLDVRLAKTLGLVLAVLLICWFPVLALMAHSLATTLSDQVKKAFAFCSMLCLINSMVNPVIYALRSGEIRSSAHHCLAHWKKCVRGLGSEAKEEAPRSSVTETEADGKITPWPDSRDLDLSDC
# Sequence of Cytochrome P450 2D6 (P10635 whole entry): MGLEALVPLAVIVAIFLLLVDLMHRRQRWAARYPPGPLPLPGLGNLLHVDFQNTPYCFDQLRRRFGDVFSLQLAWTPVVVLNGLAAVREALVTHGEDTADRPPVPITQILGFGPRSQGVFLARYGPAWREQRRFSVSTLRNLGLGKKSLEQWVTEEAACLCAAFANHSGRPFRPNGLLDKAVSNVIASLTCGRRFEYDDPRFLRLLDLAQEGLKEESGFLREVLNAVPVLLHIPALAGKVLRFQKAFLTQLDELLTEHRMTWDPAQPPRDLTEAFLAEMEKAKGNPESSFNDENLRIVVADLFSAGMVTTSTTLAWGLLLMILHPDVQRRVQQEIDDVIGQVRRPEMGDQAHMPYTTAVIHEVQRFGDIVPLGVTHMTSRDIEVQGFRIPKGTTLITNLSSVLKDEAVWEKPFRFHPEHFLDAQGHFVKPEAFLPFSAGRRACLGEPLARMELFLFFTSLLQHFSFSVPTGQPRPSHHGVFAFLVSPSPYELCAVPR
# Sequence of Cytochrome P450 3A4 (P08684 whole entry): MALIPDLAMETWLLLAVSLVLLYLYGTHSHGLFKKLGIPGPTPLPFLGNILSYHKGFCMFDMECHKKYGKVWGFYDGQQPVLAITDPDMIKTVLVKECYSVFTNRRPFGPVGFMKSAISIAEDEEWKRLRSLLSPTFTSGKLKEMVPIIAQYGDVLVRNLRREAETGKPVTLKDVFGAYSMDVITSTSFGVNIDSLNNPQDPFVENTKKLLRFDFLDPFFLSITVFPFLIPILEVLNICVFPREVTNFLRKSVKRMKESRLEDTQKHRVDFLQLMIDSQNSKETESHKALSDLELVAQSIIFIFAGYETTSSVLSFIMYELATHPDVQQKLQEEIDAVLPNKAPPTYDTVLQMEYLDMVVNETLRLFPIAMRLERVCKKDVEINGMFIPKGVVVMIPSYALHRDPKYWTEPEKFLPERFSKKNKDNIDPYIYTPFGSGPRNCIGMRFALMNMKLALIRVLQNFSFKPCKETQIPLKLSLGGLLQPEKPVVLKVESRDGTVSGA
smiles,measurement,setting,value
C=C(C)C(O)CCC1(C)C=Cc2c(O)cc(CCCCC)cc2O1 (stereo not drawn),Activity,BV-2 [1],Non-Toxic
same,Activity,BV-2 [2],Dose-Dependent Effect
same,Activity,BV-2 [3],Active
same,Activity,BV-2 [4],Dose-Dependent Effect
CCCCCc1cc(O)c2c(c1)OC(C)(CCC(O)C(C)(C)O)C=C2 (stereo not drawn),Activity,BV-2 [1],Non-Toxic
same,Activity,BV-2 [5],Dose-Dependent Effect
same,Activity,BV-2 [2],Dose-Dependent Effect
same,Activity,BV-2 [3],Active
same,Activity,BV-2 [4],Dose-Dependent Effect
CCCCCc1cc(O)c2c(c1)OC(C)(CC/C=C(\C)CO)C=C2 (stereo not drawn),Activity,BV-2 [6],inactive
same,Activity,BV-2 [7],inactive
same,Activity,BV-2 [8],inactive
same,Activity,BV-2 [1],Non-Toxic
CCCCCc1cc(O)c2c(c1)OC(C)(CCC1OC1(C)C)C=C2 (stereo not drawn),Activity,BV-2 [1],Non-Toxic
same,Activity,BV-2 [3],Active
CCCCC(O)c1cc(O)c2c(c1)OC(C)(CCC=C(C)C)C=C2 (stereo not drawn),Activity,BV-2 [1],Non-Toxic
same,Activity,BV-2 [5],Dose-Dependent Effect
same,Activity,BV-2 [2],Dose-Dependent Effect
same,Activity,BV-2 [3],Active
CCCCCc1cc(O)c2c(c1)OC(C)(CCC=C(C)C)C=C2 (stereo not drawn) [CANNABICHROMENE],Drug metabolism,[9],Metabolite_Detected
same,Drug metabolism,[10],Metabolite_Detected
same,fold change (FC),Cytochrome P450 2J2 [11],3
same,Activity,BV-2 [1],Non-Toxic
same,fold change (FC),Cytochrome P450 3A4,5
same,Drug metabolism,[12],Metabolite_Detected
same,Ki,Cannabinoid receptor 2,~0.1 µM
same,Drug metabolism,[13],Metabolite_Notdetected
same,Ratio,Cytochrome P450 2C8 [14],~ 5
same,Drug metabolism,[15],Metabolite_Detected
same,Drug metabolism,[16],Metabolite_Detected
same,Ki,Cannabinoid receptor 1,~0.713 µM
same,Drug metabolism,[17],Metabolite_Detected
same,Ratio,Cytochrome P450 2J2 [18],~ 50
same,Drug metabolism,[19],Metabolite_Detected
same,fold change (FC),Cytochrome P450 2D6,3
same,fold change (FC),Cytochrome P450 2C8 [20],5
same,Drug metabolism,[21],Metabolite_Notdetected
same,Drug metabolism,[22],Metabolite_Detected
